The source made the active and inactive calls. No cut-off for these calls is given here.
Assays:
[1] = tested on: Staphylococcus aureus; experiment: Antimicrobial activity against Staphylococcus aureus ATCC 25923 assessed as growth inhibition of planktonic forms incubated for 24 hrs; format: organism-based; conditions: in vitro
Summary of the method: (§1)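 Broth microdilution in tryptic soy broth. Two-fold series 100 to 0.75 μg/mL made from a 1 mg/mL stock in 0.9% NaCl. Inoculum ~10⁶ cfu/mL taken from a 24 h culture, 37 °C 24 h.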

[2] = tested on: Staphylococcus aureus; experiment: Antimicrobial activity against Staphylococcus aureus ATCC 6538 assessed as growth inhibition of planktonic forms incubated for 24 hrs; format: organism-based; conditions: in vitro; summary of the method: as §1
[3] = tested on: Staphylococcus epidermidis; experiment: Antimicrobial activity against Staphylococcus epidermidis ATCC 12228 assessed as growth inhibition of planktonic forms incubated for 24 hrs; format: organism-based; conditions: in vitro; summary of the method: as §1
[4] = tested on: Pseudomonas aeruginosa; experiment: Antimicrobial activity against Pseudomonas aeruginosa ATCC 15442 assessed as growth inhibition of planktonic forms incubated for 24 hrs; format: organism-based; conditions: in vitro; summary of the method: as §1
[5] = tested on: Escherichia coli; experiment: Antimicrobial activity against Escherichia coli ATCC 25922 assessed as growth inhibition of planktonic forms incubated for 24 hrs; format: organism-based; conditions: in vitro; summary of the method: as §1
[6] = tested on: Staphylococcus aureus; experiment: Antibiofilm activity against Staphylococcus aureus ATCC 25923 incubated for 24 hrs by crystal violet-staining based assay; format: functional
Summary of the method: (§2)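 Biofilm prevention: 0.5 McFarland inoculum (2.5 µL) in 100 µL TSB with 2% w/v glucose, compound present from the start over 100–0.1 µg/mL, 37 °C 24 h. Washed with PBS, stained 0.1% w/v crystal violet 30 min, eluted with 33% v/v acetic acid, read at 570 nm. BIC50 (50% inhibition versus untreated control) derived by linear regression; triplicate, repeated at least twice.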

[7] = tested on: Staphylococcus aureus; experiment: Antibiofilm activity against Staphylococcus aureus ATCC 6538 incubated for 24 hrs by crystal violet-staining based assay; format: functional; summary of the method: as §2
[8] = tested on: Staphylococcus epidermidis; experiment: Antibiofilm activity against Staphylococcus epidermidis ATCC 12228 incubated for 24 hrs by crystal violet-staining based assay; format: functional; summary of the method: as §2
[9] = tested on: Staphylococcus aureus; experiment: Antibiofilm activity against 24 hrs preformed biofilm of Staphylococcus aureus ATCC 25923 assessed as dispersion of bacteria incubated for 24 hrs by crystal violet-staining based assay; format: functional, organism-based; conditions: ATCC 25923, 24 h
Summary of the method: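 Preformed biofilm: 0.5 McFarland suspension (2.5 µl) grown 24 h in TSB with 2% w/v glucose. Wells washed twice with PBS and refilled with fresh TSB, then compound added at graded concentrations starting at or above the planktonic MIC. Incubated a further 24 h at 37 °C, washed, heat-fixed 60 °C 1 h, 0.1% crystal violet 30 min, dye solubilized, A540. Percent inhibition versus untreated growth control; triplicate, repeated at least twice.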

[10] = tested on: Bacteria; experiment: Inhibition of recombinant bacterial SrtA at 100 uM using 5-FAM/QXL 520 Sortase as substrate preincubated for 10 mins followed by substrate addition and measured every 5 mins for 60 mins by fluorescence assay
Summary of the method: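 FRET kit assay: 2.5 µg/ml recombinant SrtA, 4 µM fluorescent peptide substrate, compound at 100 µM in 1% DMSO. Compound and enzyme added first, then substrate. Fluorescence (Ex/Em 490/520 nm) recorded every 5 min for 60 min. Substrate without enzyme served as negative control and 4-(hydroxymercuri)benzoic acid as positive control.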

[11] = tested on: Pseudomonas aeruginosa; experiment: Antibiofilm activity against Pseudomonas aeruginosa ATCC 15442 assessed as inhibition of biofilm formation at 100 ug/ml incubated for 24 hrs by crystal violet-staining based assay; format: functional; conditions: ATCC 15442, 24 h
[12] = tested on: Escherichia coli; experiment: Antibiofilm activity against Escherichia coli ATCC 25922 assessed as inhibition of biofilm formation at 100 ug/ml incubated for 24 hrs by crystal violet-staining based assay; format: functional; conditions: ATCC 25922, 24 h
[13] = tested on: Staphylococcus aureus; experiment: Antibiofilm activity against Staphylococcus aureus ATCC 25923 assessed as inhibition of biofilm formation at 100 ug/ml incubated for 24 hrs by crystal violet-staining based assay; format: functional; conditions: ATCC 25923, 24 h
[14] = tested on: Staphylococcus aureus; experiment: Antibiofilm activity against Staphylococcus aureus ATCC 6538 assessed as inhibition of biofilm formation at 100 ug/ml incubated for 24 hrs by crystal violet-staining based assay; format: functional; conditions: ATCC 6538, 24 h

IC50 [9] [µg/mL]	inhibition [10]	SMILES	MIC [1] [µg/mL]	MIC [2] [µg/mL]	MIC [3] [µg/mL]	MIC [4] [µg/mL]	MIC [5] [µg/mL]	MBIC50 [6] [µM]	MBIC90 [6] [µg/mL]	inhibition [6]	MBIC50 [7] [µM]	inhibition [7]	MBIC50 [8] [µM]	inhibition [8]	inhibition at 100 µg/mL [11] [%]	inhibition at 100 µg/mL [12] [%]	inhibition at 100 µg/mL [13] [%]	inhibition at 100 µg/mL [14] [%]
142	inactive	Br.COc1ccc(OC)c(-c2cn3nc(-c4c[nH]c5ccccc45)sc3n2)c1	> 100	> 100	> 100	> 100	> 100	1.2	36.5	Dose-dependent effect	18.5	Dose-dependent effect	29.9	Dose-dependent effect	< 15	< 15	–	–
–	–	Cn1cc(-c2nn3cc(-c4ccccc4)nc3s2)c2cc(Cl)ccc21	> 100	> 100	> 100	> 100	> 100	–	–	–	–	–	36.5	Dose-dependent effect	< 15	< 15	< 15	< 15
–	–	Br.Cn1cc(-c2nn3cc(-c4ccccc4)nc3s2)c2cc(Br)ccc21	> 100	> 100	> 100	> 100	> 100	–	–	–	–	–	21.6	Dose-dependent effect	< 15	< 15	< 15	< 15
